Screens: PubChem, several laboratories
MC4R barr agon: agonists of human melanocortin 4 receptor (MC4R) beta-arrestin | AID 540308 | activation, % at 8.9 µM | P32245 | U2OS MC4R beta-arrestin complementation, luminescence; percent of melanotan II response, DMSO zero | hit rate 0.98% among 360,000;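 active = activation above a per-plate cutoff, the mean activation of sample wells on that plate plus 3 SD, cut at about 8% in these data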
Target sequence (P32245 whole entry, looked up): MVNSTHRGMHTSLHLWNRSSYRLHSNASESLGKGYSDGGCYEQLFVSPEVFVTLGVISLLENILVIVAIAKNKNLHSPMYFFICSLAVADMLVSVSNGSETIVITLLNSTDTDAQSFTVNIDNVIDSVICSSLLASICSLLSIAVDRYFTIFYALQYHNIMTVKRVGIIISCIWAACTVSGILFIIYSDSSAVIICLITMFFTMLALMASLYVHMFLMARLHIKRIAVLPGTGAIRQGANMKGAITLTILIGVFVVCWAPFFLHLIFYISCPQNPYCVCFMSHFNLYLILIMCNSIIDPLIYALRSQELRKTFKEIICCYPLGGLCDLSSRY
MC4R antagonist: blocks human MC4R cAMP signaling. hit rate 0.48% among 360,000. AID 540295. MC4R-expressing cells, MTII-stimulated cAMP, LANCE TR-FRET. inhibition, % at 6.5 µM. P32245;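 active = inhibition above its plate's cutoff, the mean of tested wells on that plate plus 3 SD, cut at about 29% in these data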;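 note: 0% = Melanotan II alone and 100% = Melanotan II plus saturating MCL0020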
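Material – human MC4R-expressing U2OS cells · Repeats – no replicates · Detection – TR-FRET with Eu-cAMP and labeled anti-cAMP, 671 nm · Times – compound 30 min, challenge 1 h, detection 1 h · Compound – single nominal compound dose of 6.5 µM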
m5-HT2A agonist: mouse HTR2A agonism via beta-arrestin recruitment; CHO-K1 mHTR2A beta-arrestin complementation, luminescence; percent of 30 µM serotonin response; activation, % at 7.6 µM; hit rate 0.66% among 360,000; AID 624169;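 active = activation above a run cutoff, the mean activation of all tested compounds plus 3 SD, cut at about 14% in these data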;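 note: 0% = plate median of compound wells and 100% = 30 µM serotonin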
EBI2 antag: EBI2 (human) antagonism; EBI2 beta-arrestin recruitment, luminescence, 7a,25-OHC stimulated; inhibition, % at 5 µM; hit rate 0.81% among 360,000; in the data active = inhibition above about 38%;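 note: enzyme fragment complementation signal reports receptor beta-arrestin coupling in cells; 0% = agonist plus DMSO wells and 100% = wells without agonist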
U2OS cAMP counter: U2OS forskolin cAMP inhibition counter-screen; shares compounds with MC4R antagonist; parental U2OS, LANCE TR-FRET; inhibition, % at 6.5 µM; hit rate 26% among 1,600;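 active = mean inhibition over triplicates above the low-control well mean plus 3 SD, set per campaign, cut at about 13% in these data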;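 note: signal is single emission at 671 nm which falls as cellular cAMP rises; 0% = forskolin-stimulated wells and 100% = buffer without forskolin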
MC4R antag conf: human MC4R cAMP antagonism confirmation. MC4R-expressing cells, MTII-stimulated cAMP, TR-FRET. hit rate 27% among 1,600. AID 602195. shares compounds with MC4R antagonist. inhibition, % at 6.5 µM; in the data active = inhibition above about 29%;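 note: 0% = agonist stimulated wells alone and 100% = agonist stimulated wells plus saturating reference antagonist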
* marks the source's active call; other numbers are inactive results; . = no result given. This is a sample that favours compounds with a hit; in the whole collection about 2.8% have one here.

SMILES	MC4R barr agon	MC4R antagonist	m5-HT2A agonist	EBI2 antag	U2OS cAMP counter	MC4R antag conf
Cc1oc(-c2cc(F)ccc2F)nc1CN1CCCN(C(=O)c2ccco2)CC1	1	0	0	9	.	.
Cc1ccc(Cl)cc1NC(=O)Nc1cccs1	-2	30*	-4	-6	-1	-2
O=[N+]([O-])c1cccnc1S(=O)(=O)c1ccccc1	2	33*	-3	-22	14*	38*
COC(=O)[C@@]12C[C@@H](CC(=O)N3CCN(C(=O)C4CC4)CC3)C(=O)N(CCc3ccc(OC)c(OC)c3)C1=CCC(C)(C)C2	.	.	2	0	.	.
COc1ccc(/C=C/C(=O)N2CCN(C)CC2)cc1OC	-1	15	1	-4	.	.
Cc1ccc(C)c(SCC(=O)Nc2cccc(S(=O)(=O)NC3=NCCCCC3)c2)c1	2	-1	1	4	.	.
CCOC(=O)C1=C(O)/C(=C/c2ccc(OCC(=O)O)c(OCC)c2)SC1=Nc1ccc(C)cc1	0	29*	-1	2	-6	-2
CC(=O)n1cc(N(C(=O)CCl)c2ccc(C)cc2)c2ccccc21	17*	46*	-2	-10	-21	45*
N#CC(C#N)=C1C=CC=CN1/C(=C\c1ccco1)C(=O)c1ccc(Cl)cc1	-3	34*	-2	74*	29*	43*
CCCCCCCCN1C(=O)[C@H](CC(=O)NCc2cccc3ccccc23)C[C@@]2(C(=O)OCC)CCCC=C12	.	.	-4	6	.	.
CCSc1nnc(-c2ccccc2SC)o1	-2	30*	1	-9	8	10
Cn1c2ccc(F)cc2c2nnc(SCCN3CCOCC3)nc21	-1	13	1	1	.	.
Cc1cc(-c2sccc2Br)nc(-n2cccc2)n1	4	35*	-1	5	9	4
COc1cc(NCCCn2ccc(NC(=O)OCc3ccccc3)nc2=O)cc(OC)c1OC	0	6	1	-12	.	.
O=C(c1cccs1)N1CCN(c2cc(Cl)ccc2Cl)CC1	1	7	-4	-23	.	.
COCCN1C[C@@H](CO)O[C@@H](n2cnc3c(NC4CCC4)ncnc32)C1	-2	0	6	-6	.	.
COc1ccc(OC)c(NC(=O)CSCc2cnn(-c3ccccc3)c2-n2cccc2)c1	-1	8	4	15	.	.
CC1=NN(c2ccccc2)C(=O)/C1=C\C=C\c1ccccc1	1	-6	1	7	.	.
COc1ccc(NS(=O)(=O)c2ccc(-n3cnnn3)cc2)cc1OC	2	29*	14	-6	3	-17
CC(C)Cn1c(CN2CCN(c3ccccc3F)CC2)nc2c1c(=O)[nH]c(=O)n2C	1	29*	3	-5	0	8
COc1cc(NC(=O)C2(C)CCCN2C(=O)C(C)C)cc(OC)c1OC (stereo not given)	-1	2	0	-8	.	.
COc1ccc(Cn2cc(CN3CCc4onc(-c5ccccc5OC)c4C3=O)nn2)cc1	.	.	0	0	.	.
CC1(C)Cc2c(sc3[nH]c(=S)n(Cc4ccco4)c(=O)c23)CO1	0	34*	8	3	7	17
CC(OC(=O)c1ccccc1CCc1ccccc1)C(N)=O (stereo not given)	0	-11	3	7	.	.
Cc1ccc(S(=O)(=O)NCC(=O)OCc2csc(-c3ccccc3)n2)cc1	2	30*	-6	-3	15*	28
SMILES	MC4R barr agon	MC4R antagonist	m5-HT2A agonist	EBI2 antag	U2OS cAMP counter	MC4R antag conf
CC(C)C[C@@H]1COc2cccc(N3CCC[C@H]3CO)c2S(=O)(=O)N1	.	.	7	-13	.	.
CSc1ccc(/C=C(\C#N)C(=O)NC2CCCCC2C)cc1 (stereo not given)	-1	-4	-7	32	.	.
CCOCc1c(C(=O)NC2=Nc3ccccc3NC(CC)=C2C(=O)OCC)oc2ccccc12	6	38*	0	-19	25*	17
O=C(CSc1cccc[n+]1[O-])Nc1ccccc1Oc1ccccc1	-3	4	-2	2	.	.
COc1ccccc1Nc1nc(N)nc(CCl)n1	5	15	2	-1	.	.
CS(=O)(=O)c1ccc(Cl)c(NC(=O)COC(=O)CNC(=O)c2ccc(Br)o2)c1	1	32*	6	4	2	4
CCOc1ccc(Br)cc1S(=O)(=O)NCCN1CCCC1	-1	-4	-5	-4	.	.
O=C(Cc1ccc(F)cc1)NCCc1cnc[nH]1	0	31*	-1	-7	-1	-15
CC1(C)OC(=O)C(=Cc2ccc(-c3ccc(S(N)(=O)=O)cc3)o2)C(=O)O1	-1	39*	2	-1	11	19
Cc1cc(C)cc(N(C(=O)C(F)(F)F)C(C(=O)NC2CCCCC2)c2cccs2)c1 (stereo not given)	1	-3	3	-4	.	.
Cc1cc(NC(=O)COc2ccc3ccccc3c2Br)no1	4	46*	-5	-8	20*	35*
O=C(CSc1ccc(Cl)cc1)Nc1ccccc1	1	5	1	-1	.	.
Cc1cccc(NC(=O)NCC2CC2)c1	-1	30*	0	-16	-4	-20
CN1C(=O)[C@H]2[C@@H](c3ccc(C(F)(F)F)cc3)N[C@]3(CCCN(Cc4ccco4)C3=O)[C@H]2C1=O	2	12	-1	-6	.	.
Cc1cc(S(=O)(=O)Nc2cc(C)c(O)c(C)c2)c(C)s1	-1	-1	3	10	.	.
CCN1C(=O)C2(C(C(=O)c3cc4ccccc4o3)=C(O)C(=O)N2CCCN2CCOCC2)c2ccccc21 (stereo not given)	-2	42*	-5	0	22*	50*
O=C1N(Cc2cccc(Cl)c2)C[C@@H]2C[C@@H](c3cccc4cccnc34)N3CCC[C@@]123	0	34*	-7	5	-1	0
CCc1cc2ccc(OC)cc2nc1SCC(=O)N1CCN(C(=O)c2ccco2)CC1	-1	34*	-2	12	2	18
O=Cc1s/c(=N\S(=O)(=O)c2ccccc2)n(CCCCl)c1Cl	-5	46*	1	22	11	19
O=[N+]([O-])c1ccc(O)c(/C=N/Nc2nn[nH]n2)c1	-1	-4	-9	7	.	.
